Laboratory results taken from ChEMBL document CHEMBL4004831, “Naphthalene diimide-polyamine hybrids as antiproliferative agents: Focus on the architecture of the polyamine chains” (Eur J Med Chem, 2017).

What was measured:
Homo sapiens = organism: Homo sapiens; assay: Stabilization of 5'Dabcyl/3'FAM labeled human telomeric sequence G-quadruplex DNA assessed as increase in melting temperature at 2.5 uM pretreated for 5 mins at 30 degreeC followed by 5 mins incubation at 95 degreeC by fluorescence assay
Procedure, shortened: (§1)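 FRET melting in LiP buffer (10 mM LiOH, 50 mM KCl, pH 7.0 with H3PO4), ex 488 nm, em 520 nm. Samples were held 5 min at 30 °C, heated at 1 °C/min to 95 °C, held 5 min, then re-annealed. Tm came from first derivatives; ΔTm = shift with ligand at 2.5; at least three runs.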

[1] = Stabilization of 5'Dabcyl/3'FAM labeled duplex DNA (unknown origin) assessed as increase in melting temperature at 2.5 uM pretreated for 5 mins at 30 degreeC followed by 5 mins incubation at 95 degreeC by fluorescence assay; procedure, shortened: as §1
CCRF-CEM = assay: Growth inhibition of human CCRF-CEM cells incubated for 48 hrs by sulforhodamine B assay; format: functional
HL-60 = assay: Growth inhibition of human HL60 cells incubated for 48 hrs by sulforhodamine B assay; format: functional; conditions: HL-60, 48 h
K562 = assay: Growth inhibition of human K562 cells incubated for 48 hrs by sulforhodamine B assay; format: functional; conditions: K562, 48 h
RPMI-8226 = assay: Growth inhibition of human RPMI8226 cells incubated for 48 hrs by sulforhodamine B assay; format: functional; conditions: RPMI-8226, 48 h
SR = assay: Growth inhibition of human SR cells incubated for 48 hrs by sulforhodamine B assay; format: functional
A549 = assay: Growth inhibition of human A549/ATCC cells incubated for 48 hrs by sulforhodamine B assay; format: functional; conditions: A549, 48 h
HOP-92 = assay: Growth inhibition of human HOP92 cells incubated for 48 hrs by sulforhodamine B assay; format: functional; conditions: HOP-92, 48 h
NCI-H226 = assay: Growth inhibition of human NCI-H226 cells incubated for 48 hrs by sulforhodamine B assay; format: functional; conditions: NCI-H226, 48 h
HCC 2998 = assay: Growth inhibition of human HCC2998 cells incubated for 48 hrs by sulforhodamine B assay; format: functional; conditions: HCC 2998, 48 h
HCT-116 = assay: Growth inhibition of human HCT116 cells incubated for 48 hrs by sulforhodamine B assay; format: functional; conditions: HCT-116, 48 h
HT-29 = assay: Growth inhibition of human HT-29 cells incubated for 48 hrs by sulforhodamine B assay; format: functional; conditions: HT-29, 48 h
KM12 = assay: Growth inhibition of human KM12 cells incubated for 48 hrs by sulforhodamine B assay; format: functional; conditions: KM12, 48 h
SW-620 = assay: Growth inhibition of human SW620 cells incubated for 48 hrs by sulforhodamine B assay; format: functional; conditions: SW-620, 48 h
SF-295 = assay: Growth inhibition of human SF295 cells incubated for 48 hrs by sulforhodamine B assay; format: functional; conditions: SF-295, 48 h
SF-539 = assay: Growth inhibition of human SF539 cells incubated for 48 hrs by sulforhodamine B assay; format: functional; conditions: SF-539, 48 h
SNB-19 = assay: Growth inhibition of human SNB19 cells incubated for 48 hrs by sulforhodamine B assay; format: functional; conditions: SNB-19, 48 h
SNB-75 = assay: Growth inhibition of human SNB75 cells incubated for 48 hrs by sulforhodamine B assay; format: functional; conditions: SNB-75, 48 h
LOX IMVI = assay: Growth inhibition of human LOXIMVI cells incubated for 48 hrs by sulforhodamine B assay; format: functional
Malme-3M = assay: Growth inhibition of human MALME-3M cells incubated for 48 hrs by sulforhodamine B assay; format: functional
M14 = assay: Growth inhibition of human M14 cells incubated for 48 hrs by sulforhodamine B assay; format: functional; conditions: M14, 48 h
MDA-MB-435 = assay: Growth inhibition of human MDA-MB-435 cells incubated for 48 hrs by sulforhodamine B assay; format: functional; conditions: MDA-MB-435, 48 h
SK-MEL-2 = assay: Growth inhibition of human SK-MEL-2 cells incubated for 48 hrs by sulforhodamine B assay; format: functional; conditions: SK-MEL-2, 48 h
SK-MEL-28 = assay: Growth inhibition of human SK-MEL-28 cells incubated for 48 hrs by sulforhodamine B assay; format: functional; conditions: SK-MEL-28, 48 h
SK-MEL-5 = assay: Growth inhibition of human SK-MEL-5 cells incubated for 48 hrs by sulforhodamine B assay; format: functional; conditions: SK-MEL-5, 48 h
UACC-62 = assay: Growth inhibition of human UACC62 cells incubated for 48 hrs by sulforhodamine B assay; format: functional; conditions: UACC-62, 48 h
IGROV-1 = assay: Growth inhibition of human IGROV1 cells incubated for 48 hrs by sulforhodamine B assay; format: functional; conditions: IGROV-1, 48 h
OVCAR-3 = assay: Growth inhibition of human OVCAR3 cells incubated for 48 hrs by sulforhodamine B assay; format: functional; conditions: OVCAR-3, 48 h
OVCAR-4 = assay: Growth inhibition of human OVCAR4 cells incubated for 48 hrs by sulforhodamine B assay; format: functional; conditions: OVCAR-4, 48 h
OVCAR-5 = assay: Growth inhibition of human OVCAR5 cells incubated for 48 hrs by sulforhodamine B assay; format: functional; conditions: OVCAR-5, 48 h
OVCAR-8 = assay: Growth inhibition of human OVCAR8 cells incubated for 48 hrs by sulforhodamine B assay; format: functional; conditions: OVCAR-8, 48 h
NCI/ADR-RES = assay: Growth inhibition of human NCI-ADR-RES cells incubated for 48 hrs by sulforhodamine B assay; format: functional
A498 = assay: Growth inhibition of human A498 cells incubated for 48 hrs by sulforhodamine B assay; format: functional; conditions: A498, 48 h
ACHN = assay: Growth inhibition of human ACHN cells incubated for 48 hrs by sulforhodamine B assay; format: functional
RXF 393 = assay: Growth inhibition of human RXF393 cells incubated for 48 hrs by sulforhodamine B assay; format: functional; conditions: RXF 393, 48 h
SN12C = assay: Growth inhibition of human SN12C cells incubated for 48 hrs by sulforhodamine B assay; format: functional
UO-31 = assay: Growth inhibition of human UO31 cells incubated for 48 hrs by sulforhodamine B assay; format: functional; conditions: UO-31, 48 h
PC-3 = assay: Growth inhibition of human PC3 cells incubated for 48 hrs by sulforhodamine B assay; format: functional; conditions: PC-3, 48 h
DU-145 = assay: Growth inhibition of human DU145 cells incubated for 48 hrs by sulforhodamine B assay; format: functional; conditions: DU-145, 48 h
MCF7 = assay: Growth inhibition of human MCF7 cells incubated for 48 hrs by sulforhodamine B assay; format: functional; conditions: MCF7, 48 h
MDA-MB-231 = assay: Growth inhibition of human MDA-MB-231 cells incubated for 48 hrs by sulforhodamine B assay; format: functional; conditions: MDA-MB-231, 48 h
Hs-578T = assay: Growth inhibition of human Hs 578T cells incubated for 48 hrs by sulforhodamine B assay; format: functional
MDA-MB-468 = assay: Growth inhibition of human MDA-MB-468 cells incubated for 48 hrs by sulforhodamine B assay; format: functional; conditions: MDA-MB-468, 48 h

SMILES: COc1ccccc1CNCCCN1C(=O)c2ccc3c4c(ccc(c24)C1=O)C(=O)N(CCCOCCCCOCCCN)C3=O
- ΔTm (Homo sapiens): 12.9 °C
- ΔTm [1]: 1.5 °C
- GI50 (CCRF-CEM): 550 nM
- GI50 (HL-60): 810 nM
- GI50 (K562): 494 nM
- GI50 (RPMI-8226): 1720 nM
- GI50 (SR): 346 nM
- GI50 (A549): 1220 nM
- GI50 (HOP-92): 2080 nM
- GI50 (NCI-H226): 1560 nM
- GI50 (HCC 2998): 635 nM
- GI50 (HCT-116): 344 nM
- GI50 (HT-29): 402 nM
- GI50 (KM12): 1270 nM
- GI50 (SW-620): 357 nM
- GI50 (SF-295): 1420 nM
- GI50 (SF-539): 1680 nM
- GI50 (SNB-19): 1530 nM
- GI50 (SNB-75): 1790 nM
- GI50 (LOX IMVI): 760 nM
- GI50 (Malme-3M): 248 nM
- GI50 (M14): 1090 nM
- GI50 (MDA-MB-435): 200 nM
- GI50 (SK-MEL-2): 1830 nM
- GI50 (SK-MEL-28): 1590 nM
- GI50 (SK-MEL-5): 288 nM
- GI50 (UACC-62): 742 nM
- GI50 (IGROV-1): 1260 nM
- GI50 (OVCAR-3): 593 nM
- GI50 (OVCAR-4): 197 nM
- GI50 (OVCAR-5): 1890 nM
- GI50 (OVCAR-8): 491 nM
- GI50 (NCI/ADR-RES): 1470 nM
- GI50 (A498): 1320 nM
- GI50 (ACHN): 1110 nM
- GI50 (RXF 393): 771 nM
- GI50 (SN12C): 918 nM
- GI50 (UO-31): 1550 nM
- GI50 (PC-3): 1440 nM
- GI50 (DU-145): 1780 nM
- GI50 (MCF7): 333 nM
- GI50 (MDA-MB-231): 1220 nM
- GI50 (Hs-578T): 2020 nM
- GI50 (MDA-MB-468): 289 nM

SMILES: COc1ccccc1CNCCCN1C(=O)c2ccc3c4c(ccc(c24)C1=O)C(=O)N(CCCNCCCN)C3=O
- ΔTm (Homo sapiens): 13.3 °C
- ΔTm [1]: 7 °C
- GI50 (CCRF-CEM): 193 nM
- GI50 (HL-60): 812 nM
- GI50 (K562): 264 nM
- GI50 (RPMI-8226): 612 nM
- GI50 (SR): 28 nM
- GI50 (A549): 148 nM
- GI50 (HOP-92): 1120 nM
- GI50 (NCI-H226): 746 nM
- GI50 (HCC 2998): 352 nM
- GI50 (HCT-116): 135 nM
- GI50 (HT-29): 160 nM
- GI50 (KM12): 705 nM
- GI50 (SW-620): 109 nM
- GI50 (SF-295): 456 nM
- GI50 (SF-539): 968 nM
- GI50 (SNB-19): 702 nM
- GI50 (SNB-75): 1300 nM
- GI50 (LOX IMVI): 302 nM
- GI50 (Malme-3M): 393 nM
- GI50 (M14): 992 nM
- GI50 (MDA-MB-435): 570 nM
- GI50 (SK-MEL-2): 907 nM
- GI50 (SK-MEL-28): 753 nM
- GI50 (SK-MEL-5): 484 nM
- GI50 (UACC-62): 655 nM
- GI50 (IGROV-1): 275 nM
- GI50 (OVCAR-3): 332 nM
- GI50 (OVCAR-4): 873 nM
- GI50 (OVCAR-5): 1410 nM
- GI50 (OVCAR-8): 73 nM
- GI50 (NCI/ADR-RES): 1160 nM
- GI50 (A498): 398 nM
- GI50 (ACHN): 529 nM
- GI50 (RXF 393): 246 nM
- GI50 (SN12C): 538 nM
- GI50 (UO-31): 745 nM
- GI50 (PC-3): 477 nM
- GI50 (DU-145): 638 nM
- GI50 (MCF7): 129 nM
- GI50 (MDA-MB-231): 1420 nM
- GI50 (Hs-578T): 1220 nM
- GI50 (MDA-MB-468): 246 nM
